For 20 molecules, cytotoxicity, inhibition and Kd results are on record in ChEMBL document CHEMBL4028851, “Discovery of Potent Small-Molecule Inhibitors of Ubiquitin-Conjugating Enzyme UbcH5c from α-Santonin Derivatives” (J Med Chem, 2017).

A short description of series [1]: in vitro. Particulars: human, HEK-293T cells.
Series [2] concerns the target Ubiquitin-conjugating enzyme E2 D3 (Mus musculus) (UniProt P61079). Description: Inhibition of UbcH5c in mouse b.End3 cells assessed as decrease in TNF-alpha-mediated IkB-alpha phosphorylation at 10 uM preincubated for 2 hrs followed by TNF-alpha stimulation for 20 mins by Western blot analysis. It is filed as cell-based. In outline: (§1)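 bEnd.3 cells (DMEM, 10% FBS) were pretreated with compound at 2.5, 5 or 10 µM for 2 h, then stimulated with 20 ng/mL TNF-α (15 min in the methods, 20 min in the legend). Lysates were run on 10% SDS-PAGE and immunoblotted for phospho-IκBα, IκBα, phospho-p65 and p65, with GAPDH as loading control.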

Series [3] deals with T1, Ubiquitin-conjugating enzyme E2 D3 (Homo sapiens, UniProt P61077). Description: Binding affinity to human recombinant UbcH5c by SPR analysis. For orientation: In SPR one partner is held on a chip, and binding of the other changes the refractive index at the surface.
T1 sequence (P61077 whole entry, looked up): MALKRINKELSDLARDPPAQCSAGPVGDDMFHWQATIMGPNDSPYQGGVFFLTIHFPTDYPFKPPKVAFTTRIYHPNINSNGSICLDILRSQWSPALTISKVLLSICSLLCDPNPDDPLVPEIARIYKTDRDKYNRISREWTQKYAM
The target of series [4] is Ubiquitin-conjugating enzyme E2 D3 (Mus musculus) (UniProt P61079). Kind of series: Inhibition of UbcH5c in mouse b.End3 cells assessed as decrease in TNF-alpha-mediated IkB-alpha degradation at 10 uM preincubated for 2 hrs followed by TNF-alpha stimulation for 15 mins by Western blot analysis. Background: In western blotting, separated proteins are transferred to a membrane and probed.
Chain of Ubiquitin-conjugating enzyme E2 D3 (Mus musculus) (P61079 whole entry, looked up): as the sequence (P61077 whole entry, looked up) above

For series [5], the target named is T1, Ubiquitin-conjugating enzyme E2 D3. Description: Inhibition of UbcH5c (unknown origin) at 1 uM preincubated for 15 mins followed by E1, Ub and ATP addition measured after 40 mins by Western blot analysis.
In series [6] the target is Ubiquitin-conjugating enzyme E2 D3 (Mus musculus) (UniProt P61079). Kind of series: Inhibition of UbcH5c in mouse b.End3 cells assessed as decrease in TNF-alpha-mediated IkB-alpha phosphorylation preincubated for 2 hrs followed by TNF-alpha stimulation for 20 mins by Western blot analysis. It is filed as cell-based. In outline:
as §1

Series [7] shares this target. Description: Inhibition of UbcH5c in mouse b.End3 cells assessed as decrease in TNF-alpha-mediated IkB-alpha degradation preincubated for 2 hrs followed by TNF-alpha stimulation for 20 mins by Western blot analysis. It is filed as cell-based. In outline: as §1
Series [8] shares this target. Kind of series: Inhibition of UbcH5c in mouse b.End3 cells assessed as decrease in TNF-alpha-mediated p65 phosphorylation preincubated for 2 hrs followed by TNF-alpha stimulation for 20 mins by Western blot analysis. It is filed as cell-based. In outline: as §1

The structures appear in SMILES notation. The source made the active and inactive calls. No cut-off for these calls is given here.

Consider `C=C1C(=O)O[C@@H]2C3=C(C)[C@@H](OC(=O)c4ccc(C)cc4)CC3[C@](C)(OC(C)=O)CC[C@@H]12` (some centres not stated), for which, in series [1], the cytotoxicity at 5 µM was under 20%.

As for `C=C1C(=O)O[C@@H]2C[C@]3(C)C(=C[C@H]12)[C@@H](C)CC[C@H]3O`, the inhibition result in series [2] and in series [4] was “Active” each time. Moreover, in series [3], the Kd stood at 2580 nM.

With `C=C1C(=O)O[C@@H]2C3[C@@H](C)[C@@H](OC(=O)C4CCCC4)CC[C@]3(C)CC[C@@H]12` (some centres not stated), in series [5], the inhibition entry is “inactive”.

For the molecule `C=C1C(=O)O[C@H]2c3c(C)c(OC(=O)c4cccnc4)cc(C)c3CC[C@@H]12`, the cytotoxicity at 5 µM in series [1] is under 20%.

In series [1], `C=C1C(=O)O[C@H]2c3c(C)c(OC(=O)/C=C/c4cccs4)cc(C)c3CC[C@@H]12` returned a cytotoxicity at 5 µM of under 20%.

The molecule `C=C1C(=O)O[C@H]2c3c(C)c(OCc4ccc(OC(F)(F)F)cc4)cc(C)c3CC[C@@H]12` returned a cytotoxicity at 5 µM in series [1] of under 20%.

For `C=C1C(=O)O[C@@H]2C3[C@@H](C)[C@@H](OC(=O)c4ccc(I)cc4)CC[C@]3(C)CC[C@@H]12` (some centres not stated), the inhibition entry in series [6], in series [7] and in series [8] was “Dose-dependent effect” in each case. Besides, in series [1], the cytotoxicity at 5 µM was under 20%. In addition, the inhibition entry in series [2] and in series [4] was “Active” throughout.

`C=C1C(=O)O[C@@H]2C3=C(C)[C@@H](OC(=O)/C=C/c4ccc(OCCC)cc4)CC3[C@](C)(OC(C)=O)CC[C@@H]12` (some centres not stated) had a cytotoxicity at 5 µM in series [1] of under 20%.

`C=C1C(=O)O[C@H]2c3c(C)c(OC(=O)/C=C/c4cccnc4)cc(C)c3CC[C@@H]12`: the inhibition entry in series [6], in series [7] and in series [8] was “Dose-dependent effect” each time. The same molecule displayed a cytotoxicity at 5 µM in series [1] of under 20%. The inhibition result in series [2] and in series [4] was “Active” throughout.

On to `C=C1C(=O)O[C@@H]2C3[C@@H](C)[C@@H](OC(=O)C4CCCCC4)CC[C@]3(C)CC[C@@H]12` (some centres not stated), for which, in series [5], the inhibition result is “inactive”.

As for `C=C1C(=O)O[C@@H]2C3=C(C)[C@@H](OC(=O)c4ccccc4)CC3[C@](C)(OC(C)=O)CC[C@@H]12` (some centres not stated), the inhibition result in series [6], in series [7] and in series [8] was “Dose-dependent effect” throughout. Also, the cytotoxicity at 5 µM in series [1] is under 20%. The inhibition result in series [2] and in series [4] was “Active” throughout.

As to `C=C1C(=O)O[C@H]2c3c(C)c(OCc4ccccc4C(F)(F)F)cc(C)c3CC[C@@H]12`, the cytotoxicity at 5 µM in series [1] was under 20%.

Regarding `C=C1C(=O)O[C@@H]2C3[C@@H](C)[C@@H](OC(=O)c4cccc(I)c4)CC[C@]3(C)CC[C@@H]12` (some centres not stated), the inhibition result in series [6], in series [7] and in series [8] was “Dose-dependent effect” throughout. Also, the cytotoxicity at 5 µM in series [1] is under 20%. In addition, the inhibition entry in series [2] and in series [4] was “Active” in each case.

`C=C1C(=O)O[C@@H]2C3[C@@H](C)[C@@H](OC(=O)c4ccco4)CC[C@]3(C)CC[C@@H]12` (some centres not stated) came in with a cytotoxicity at 5 µM in series [1] of under 20%.

Take `C=C1C(=O)O[C@@H]2C3=C(C)[C@@H](OC(=O)c4ccc(Cl)cc4)CC3[C@](C)(OC(C)=O)CC[C@@H]12` (some centres not stated): the inhibition result in series [6], in series [7] and in series [8] was “Dose-dependent effect” in each case. The cytotoxicity at 5 µM in series [1] is under 20%. For the same molecule, the inhibition entry in series [2] and in series [4] was “Active” in each case.

For `C=C1C(=O)O[C@@H]2C3[C@@H](C)[C@@H](OC(=O)CCCC)CC[C@]3(C)CC[C@@H]12` (some centres not stated), the inhibition entry in series [5] is “inactive”.

Turning to `C=C1C(=O)O[C@@H]2C3[C@@H](C)[C@@H](OC(C)=O)CC[C@]3(C)CC[C@@H]12` (some centres not stated), in series [5], the inhibition result was “inactive”.

On to `C=C1C(=O)O[C@@H]2C3[C@@H](C)[C@@H](OC(=O)CCC)CC[C@]3(C)CC[C@@H]12` (some centres not stated), for which the inhibition entry in series [5] is “inactive”.

As to `C=C1C(=O)O[C@@H]2C3[C@@H](C)[C@@H](OC(=O)CC)CC[C@]3(C)CC[C@@H]12` (some centres not stated), the inhibition entry in series [5] was “inactive”.

Consider `C=C1C(=O)O[C@H]2c3c(C)c(OC(=O)/C=C/c4ccc(OC(F)(F)F)cc4)cc(C)c3CC[C@@H]12`, for which, in series [1], the cytotoxicity at 5 µM was under 20%.

One may read the Kd as the free concentration of one partner at which half of the binding sites on the other are occupied at equilibrium, for simple one-to-one binding.
